Measured values reported in ChEMBL document CHEMBL1135436, “Structure-activity relationships of the melanocortin tetrapeptide Ac-His-DPhe-Arg-Trp-NH(2) at the mouse melanocortin receptors. 1. Modifications at the His position” (J Med Chem, 2002).
Where a SMILES comes first, the peptide text is derived from it. [ ]: non-standard residue; d: D form. Tic = O=C(O)[C@@H]1Cc2ccccc2CN1; dTic = O=C(O)[C@H]1Cc2ccccc2CN1; 2Thi = N[C@@H](Cc1cccs1)C(=O)O

Experiments:
[1] = molecular target: Melanocortin receptor 5 (Mus musculus, UniProt P41149); assay: In vitro activation of mouse recombinant Melanocortin-5 receptor.
Chain of Melanocortin receptor 5 (P41149 whole entry): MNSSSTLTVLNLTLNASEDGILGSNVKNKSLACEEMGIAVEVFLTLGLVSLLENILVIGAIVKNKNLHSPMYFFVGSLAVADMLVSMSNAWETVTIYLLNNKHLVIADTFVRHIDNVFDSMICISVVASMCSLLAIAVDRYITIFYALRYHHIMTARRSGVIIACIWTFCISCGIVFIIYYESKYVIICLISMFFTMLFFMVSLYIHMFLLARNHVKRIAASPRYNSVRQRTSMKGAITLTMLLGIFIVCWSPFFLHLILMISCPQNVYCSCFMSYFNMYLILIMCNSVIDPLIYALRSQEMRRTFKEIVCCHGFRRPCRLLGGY
Summary of the method: (§1)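 HEK-293 cells stably expressing the mouse receptor (calcium phosphate transfection, G418 1 mg/mL selection) were transfected with a CRE/β-galactosidase reporter. Lysates were read with ONPG at 37 °C (OD405), normalized to protein (OD595) and forskolin. EC50 came from nonlinear least-squares fitting, duplicate experiments in quadruplet.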

[2] = molecular target: Melanocortin receptor 4 (Mus musculus, UniProt P56450); assay: In vitro activation of mouse recombinant Melanocortin-4 receptor.; summary of the method: as §1
Chain of Melanocortin receptor 4 (P56450 whole entry): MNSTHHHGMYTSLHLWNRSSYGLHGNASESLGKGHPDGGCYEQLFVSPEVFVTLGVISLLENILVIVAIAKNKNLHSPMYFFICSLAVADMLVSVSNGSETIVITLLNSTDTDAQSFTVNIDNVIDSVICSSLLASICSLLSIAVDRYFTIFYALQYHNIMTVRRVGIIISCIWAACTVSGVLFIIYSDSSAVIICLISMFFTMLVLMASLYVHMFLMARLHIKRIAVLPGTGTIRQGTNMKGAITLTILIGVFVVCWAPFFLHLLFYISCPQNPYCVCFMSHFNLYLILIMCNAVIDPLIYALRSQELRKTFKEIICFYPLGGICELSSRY

[3] = molecular target: T1, Melanocortin receptor 3 (Mus musculus, UniProt P33033); assay: In vitro activation of mouse recombinant Melanocortin-3 receptor.; summary of the method: as §1
T1 sequence (P33033 whole entry): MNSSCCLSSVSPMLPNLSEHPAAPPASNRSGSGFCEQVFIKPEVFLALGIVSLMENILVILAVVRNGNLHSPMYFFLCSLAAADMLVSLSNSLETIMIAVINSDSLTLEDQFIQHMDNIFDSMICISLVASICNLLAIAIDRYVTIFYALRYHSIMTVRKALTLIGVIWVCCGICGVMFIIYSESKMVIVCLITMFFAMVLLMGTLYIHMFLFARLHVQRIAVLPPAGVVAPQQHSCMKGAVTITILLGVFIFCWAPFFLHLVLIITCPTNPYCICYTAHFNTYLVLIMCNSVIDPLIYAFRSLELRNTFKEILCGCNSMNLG

[4] = molecular target: Melanocyte-stimulating hormone receptor (Mus musculus, UniProt Q01727); assay: In vitro activation of mouse recombinant Melanocortin-1 receptor.; summary of the method: as §1
Chain of Melanocyte-stimulating hormone receptor (Q01727 whole entry): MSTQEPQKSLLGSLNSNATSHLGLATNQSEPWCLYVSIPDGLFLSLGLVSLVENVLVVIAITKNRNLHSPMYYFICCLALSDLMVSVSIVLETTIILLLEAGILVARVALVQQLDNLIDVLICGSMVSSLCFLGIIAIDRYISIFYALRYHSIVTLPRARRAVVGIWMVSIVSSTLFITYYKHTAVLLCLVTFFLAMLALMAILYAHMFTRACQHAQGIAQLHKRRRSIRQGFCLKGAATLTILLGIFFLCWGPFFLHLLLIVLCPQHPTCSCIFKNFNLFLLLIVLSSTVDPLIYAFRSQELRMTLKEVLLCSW

[5] = molecular target: T1, Melanocortin receptor 3; assay: Agonist activity of compound in mouse Melanocortin-3 receptor (mMC3R); Slight agonist; type: functional
Summary of the method: as §1, with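 “reporter. At 48 h they were stimulated for 6 h with peptide (10^-4–10^-12 M) or forskolin (10^-4 M) in DMEM with 0.1 mg/mL BSA and 0.1 mM IBMX.” for “reporter.”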

SMILES	EC50 [1] [µM]	EC50 [2] [µM]	EC50 [3] [µM]	EC50 [4] [µM]	EC50 [5]
CC(=O)N[C@@H](Cc1ccncc1)C(=O)N[C@H](Cc1ccccc1)C(=O)N[C@@H](CCCN=C(N)N)C(=O)N[C@@H](Cc1c[nH]c2ccccc12)C(N)=O	0.0925	0.128	2.27	0.176	
CC(=O)N[C@@H](Cc1cccnc1)C(=O)N[C@H](Cc1ccccc1)C(=O)N[C@@H](CCCN=C(N)N)C(=O)N[C@@H](Cc1c[nH]c2ccccc12)C(N)=O	0.4	0.887		1.15	Partial agonist
CC(=O)N[C@@H](Cc1ccccc1)C(=O)N[C@H](Cc1ccccc1)C(=O)N[C@@H](CCCNC(=N)N)C(=O)N[C@@H](Cc1c[nH]c2ccccc12)C(N)=O	0.143	0.0706	11.9	0.503	
CC(=O)N[C@H](Cc1ccc2ccccc2c1)C(=O)N[C@H](Cc1ccccc1)C(=O)N[C@@H](CCCNC(=N)N)C(=O)N[C@@H](Cc1c[nH]c2ccccc12)C(N)=O	2.24	1.5	> 100	7.1	
CC(=O)N[C@H](Cc1ccccc1)C(=O)N[C@H](Cc1ccccc1)C(=O)N[C@@H](CCCNC(=N)N)C(=O)N[C@@H](Cc1c[nH]c2ccccc12)C(N)=O	2.98	2.17	> 100	11.5	
CC(=O)N[C@@H](C)C(=O)N[C@H](Cc1ccccc1)C(=O)N[C@@H](CCCN=C(N)N)C(=O)N[C@@H](Cc1c[nH]c2ccccc12)C(N)=O	0.3	1	9	1.8	
CC(=O)N[C@@H](Cc1csc2ccccc12)C(=O)N[C@H](Cc1ccccc1)C(=O)N[C@@H](CCCN=C(N)N)C(=O)N[C@@H](Cc1c[nH]c2ccccc12)C(N)=O	0.381	0.211	19.8	4.4	
CC(=O)N[C@H](Cc1c[nH]c2ccccc12)C(=O)N[C@H](Cc1ccccc1)C(=O)N[C@@H](CCCNC(=N)N)C(=O)N[C@@H](Cc1c[nH]c2ccccc12)C(N)=O	1.26	6.2	> 100	6.6	
CC(=O)N[C@@H](Cc1c[nH]c2ccccc12)C(=O)N[C@H](Cc1ccccc1)C(=O)N[C@@H](CCCN=C(N)N)C(=O)N[C@@H](Cc1c[nH]c2ccccc12)C(N)=O	0.507	0.528	10.3	5.4	
CC(=O)N[C@@H](Cc1ccc2ccccc2c1)C(=O)N[C@H](Cc1ccccc1)C(=O)N[C@@H](CCCN=C(N)N)C(=O)N[C@@H](Cc1c[nH]c2ccccc12)C(N)=O	0.606	2.9	14.7	9.5	
CC(=O)N[C@H](Cc1cnc[nH]1)C(=O)N[C@H](Cc1ccccc1)C(=O)N[C@@H](CCCNC(=N)N)C(=O)N[C@@H](Cc1c[nH]c2ccccc12)C(N)=O	0.138	0.506			
CC(=O)NC1(C(=O)N[C@H](Cc2ccccc2)C(=O)N[C@@H](CCCNC(=N)N)C(=O)N[C@@H](Cc2c[nH]c3ccccc23)C(N)=O)CCc2ccccc2C1 (stereo partly specified)	2.4	0.714		7.73	
CC(=O)N1CCC[C@H]1C(=O)N[C@H](Cc1ccccc1)C(=O)N[C@@H](CCCN=C(N)N)C(=O)N[C@@H](Cc1c[nH]c2ccccc12)C(N)=O (Ac-P[dF]RW-NH2)	0.684	1.5	15	4.25	
CC(=O)N[C@@H](Cc1cccs1)C(=O)N[C@H](Cc1ccccc1)C(=O)N[C@@H](CCCNC(=N)N)C(=O)N[C@@H](Cc1c[nH]c2ccccc12)C(N)=O (Ac-[2Thi][dF]RW-NH2)	0.0405	0.0912	2.95	0.203	
CC(=O)N1Cc2ccccc2C[C@H]1C(=O)N[C@H](Cc1ccccc1)C(=O)N[C@@H](CCCNC(=N)N)C(=O)N[C@@H](Cc1c[nH]c2ccccc12)C(N)=O (Ac-[Tic][dF]RW-NH2)	0.369	2.9	11.8	2.6	
CC(=O)N1Cc2ccccc2C[C@@H]1C(=O)N[C@H](Cc1ccccc1)C(=O)N[C@@H](CCCN=C(N)N)C(=O)N[C@@H](Cc1c[nH]c2ccccc12)C(N)=O (Ac-[dTic][dF]RW-NH2)	12	11.7	> 100	11.3	
